We go through 16 molecules from ChEMBL document CHEMBL2424606, “Selective cytotoxicity, inhibition of cell cycle progression, and induction of apoptosis in human breast cancer cells by sesquiterpenoids from Inula lineariifolia Turcz” (Eur J Med Chem, 2013).

Experiment [1] deals with MCF7. As to the kind of experiment: Cytotoxicity against human MCF7 cells assessed as growth inhibition after 72 hrs by MTT assay. The class given is functional, cell-based. Conditions: MCF7, 72 h. The gist of the method:
(§1)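 3×10³ cells/well exposed 72 h to compound at 0, 1, 5, 10, 25, 50 μM, DMSO as vehicle control. MTT (5 mg/mL solution) added for 2–4 h at 37°C. Formazan dissolved in DMSO, absorbance read at 570 nm. Viability is mean OD relative to DMSO wells. IC50 from three separate experiments.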

In the next experiment the test system is MCF-10A. As to the kind of experiment: Cytotoxicity against human MCF10A cells assessed as growth inhibition after 72 hrs by MTT assay. The class given is cell-based. The procedure, abridged: as §1
Experiment [2] deals with MDA-MB-231. As to the kind of experiment: Cytotoxicity against human MDA-MB-231 cells assessed as growth inhibition after 72 hrs by MTT assay. The class given is functional, cell-based. The note with it: MDA-MB-231, 72 h. The procedure, abridged: as §1
Experiment [3] concerns MCF7. The experiment is described as follows: Cell cycle arrest in human MCF7 cells assessed as accumulation at G2/M phase at 2.5 uM after 24 hrs by propidium iodide staining-based flow cytometric analysis. It counts as functional. The gist of the method:
(§2)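 Cells (2–3×10⁵) exposed to test compound at 0, 1 or 2.5 μM for 24 h. Trypsinized, PBS-washed, fixed in 95% ethanol at 4 °C overnight, RNAse-treated, propidium iodide-stained. DNA content measured by flow cytometry for phase distribution.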

For experiment [4], the system named is MDA-MB-231. The experiment is described as follows: Cell cycle arrest in human MDA-MB-231 cells assessed as accumulation at G2/M phase at 2.5 uM after 24 hrs by propidium iodide staining-based flow cytometric analysis. It counts as functional. The gist of the method: as §2
For experiment [5], the system named is MCF7. As to the kind of experiment: Cell cycle arrest in human MCF7 cells assessed as accumulation at G2/M phase after 24 hrs by propidium iodide staining-based flow cytometric analysis. It counts as functional. The procedure, abridged: as §2
In experiment [6] the test system is MCF7. As to the kind of experiment: Induction of apoptosis in human MCF7 cells after 48 hrs by annexin V-FITC/propidium iodide staining-based flow cytometric analysis. It counts as functional, cell-based. The gist of the method:
(§3)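 Treatment of 2–3×10⁵ cells with compound at 0, 1 or 5 μM for 48 h. Media plus cells collected, washed in serum-free medium, resuspended in Annexin V binding buffer. Stained with annexin V-FITC and propidium iodide 15 min in the dark at room temperature, then flow cytometry. Early (annexin only) and late (annexin+PI) apoptotic cells counted. Apoptotic index vs untreated cells. Means ± S.D., Student's t-test vs DMSO control.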

Experiment [7] has as its system MDA-MB-231. The experiment is described as follows: Cell cycle arrest in human MDA-MB-231 cells assessed as accumulation at S phase at 2.5 uM after 24 hrs by propidium iodide staining-based flow cytometric analysis. The class given is functional. The gist of the method:
as §2

The test system of experiment [8] is MDA-MB-231. The experiment is described as follows: Cell cycle arrest in human MDA-MB-231 cells assessed as accumulation at S phase after 24 hrs by propidium iodide staining-based flow cytometric analysis. It counts as functional. The procedure, abridged: as §2
The test system of experiment [9] is MDA-MB-231. As to the kind of experiment: Induction of apoptosis in human MDA-MB-231 cells assessed as apoptotic index at 5 uM after 48 hrs by annexin V-FITC/propidium iodide staining-based flow cytometric analysis relative to control. The class given is functional. The procedure, abridged: as §3
In experiment [10] the test system is MCF7. The experiment is described as follows: Induction of apoptosis in human MCF7 cells assessed as apoptotic index at 5 uM after 48 hrs by annexin V-FITC/propidium iodide staining-based flow cytometric analysis relative to control. It counts as functional. The procedure, abridged: as §3
Experiment [11] relates to MDA-MB-231. The experiment is described as follows: Induction of apoptosis in human MDA-MB-231 cells after 48 hrs by annexin V-FITC/propidium iodide staining-based flow cytometric analysis. The class given is functional, cell-based. The gist of the method: as §3
Experiment [12] relates to MDA-MB-231. As to the kind of experiment: Cell cycle arrest in human MDA-MB-231 cells assessed as accumulation at G2/M phase after 24 hrs by propidium iodide staining-based flow cytometric analysis. The class given is functional. The procedure, abridged:
as §2

Structures are written as SMILES. Active and inactive are the calls of the source. The calls are words filed in the database; no cut-off is given here. A value given as a limit tells only on which side of the number the result lay.

`C=C1C(=O)O[C@H]2C[C@@H](C)[C@@H]3C=CC(=O)[C@@]3(C)[C@@H](OC(C)=O)[C@H]12` [BIGELOVIN]: the IC50 stood at 2.1 µM in the experiment with MCF7 [1], 26 µM in the experiment with MCF-10A and 2.3 µM with MDA-MB-231 [2].

For `C=C1C(=O)O[C@H]2C[C@H](C)[C@@]34C[C@@]5(C(=O)O[C@H]6C=C(C)[C@H]7[C@@H](OC(C)=O)C[C@@](C)(O)[C@@H]7C[C@@H]65)[C@@H](C(C)=C3C[C@H]12)[C@@H]4OC(C)=O`, the figures for the concentration for half-maximal inhibition (IC50) in the experiment on MCF7 [1], in the experiment with MCF-10A and in the experiment on MDA-MB-231 [2] were 3.4 µM, above 50 µM and 10.7 µM, respectively.

On to `C=C1C(=O)O[C@H]2C[C@H](C)[C@@]34C[C@@]5(C(=O)O[C@H]6C[C@@H](C)[C@@H]7[C@@H](OC(C)=O)C[C@H](O)[C@@]7(C)C[C@@H]65)[C@@H](C(C)=C3C[C@H]12)[C@@H]4O`, for which the result with MCF7 [3], in the experiment on MDA-MB-231 [4] and in the experiment on MDA-MB-231 [7] was Active. For the same molecule, the results for the half-maximal inhibitory concentration (IC50) with MCF7 [1], with MCF-10A and in the experiment with MDA-MB-231 [2] were 1.6 µM, 27.9 µM and 2.8 µM, respectively. For the same molecule, the Activity result with MCF7 [5], in the experiment on MCF7 [6], in the experiment with MDA-MB-231 [8], in the experiment on MDA-MB-231 [11] and in the experiment on MDA-MB-231 [12] was “Dose-dependent effect” throughout. Moreover, the “fold change (FC)” value with MDA-MB-231 [9] is given as 14.2; in the experiment on MCF7 [10], 7.6.

`C=C1C(=O)O[C@@H]2/C=C(\C)CC/C=C(\CO)C[C@@H](O)[C@@H]12` [DEACETYLOVATIFOLIN]: the IC50 turned out to be 6.9 µM in the experiment on MCF7 [1], 45.7 µM in the experiment on MCF-10A and 13.8 µM in the experiment on MDA-MB-231 [2].

`C=C1C(=O)O[C@H]2C=C(C)[C@@H]3[C@@H]([C@@H](O)[C@H]12)[C@](C)(O)C[C@@H]3OC(C)=O`: the figures for the IC50 in the experiment on MCF7 [1], with MCF-10A and in the experiment on MDA-MB-231 [2] were 6.2 µM, above 50 µM and 11.4 µM, respectively.

For `C=C1C(=O)O[C@@H]2CC(C)=C3[C@@H](OC(C)=O)C[C@@](C)(O)[C@@H]3[C@@H](O)[C@H]12`, the IC50 in the experiment with MCF7 [1], in the experiment on MCF-10A and with MDA-MB-231 [2] was above 50 µM each time.

On to `C=C1C(=O)O[C@H]2C[C@H](C)[C@H]3[C@@H](O)C[C@@](C)(O)[C@@]34O[C@H]4[C@H]12`, for which the IC50 with MCF7 [1], in the experiment on MCF-10A and in the experiment on MDA-MB-231 [2] was above 50 µM each time.

Turning to `C=C1C(=O)O[C@H]2C[C@H](C)[C@@]34C[C@@]5(C(=O)O[C@H]6/C=C(\C)CC/C=C(\CO)C[C@H](O)[C@@H]65)[C@@H](C(C)=C3C[C@H]12)[C@@H]4OC(C)=O`, the IC50 with MCF7 [1] is 3.7 µM; in the experiment on MCF-10A it was 26.4 µM; in the experiment on MDA-MB-231 [2], 5.7 µM.

With `C=C1C(=O)O[C@H]2C[C@H](C)[C@@]34C[C@@]5(C(=O)O[C@H]6C=C(C)[C@H]7[C@@H](OC(C)=O)C[C@@](C)(O)[C@@H]7C[C@@H]65)[C@@H](C(C)=C3C[C@H]12)[C@@H]4O`, the IC50 was 7.8 µM in the experiment with MCF7 [1], above 50 µM in the experiment with MCF-10A and 16.5 µM with MDA-MB-231 [2].

On to `C=C1C(=O)O[C@@H]2CC(C)=C3[C@@H](C[C@H]12)[C@](C)(O)C[C@@H]3O`, for which the IC50 with MCF7 [1], in the experiment on MCF-10A and with MDA-MB-231 [2] was above 50 µM each time.

Turning to `C=C1C(=O)O[C@@H]2CC(C)=C3[C@@H](OC(C)=O)C[C@@](C)(O)[C@@H]3C[C@H]12` [INUCHINENOLIDE B], the values for the IC50 with MCF7 [1], with MCF-10A and in the experiment on MDA-MB-231 [2] were 15.5 µM, above 50 µM and 25.8 µM, respectively.

For the molecule `C=C1C[C@@H]2OC(=O)C(=C)[C@H]2C[C@@H]2[C@@H]1[C@@H](O)C[C@@]2(C)O`, the 50% inhibitory concentration (IC50) in the experiment on MCF7 [1] was 13.7 µM; in the experiment on MCF-10A it was above 50 µM; with MDA-MB-231 [2] it was 21.1 µM.

With `C[C@@H]1C2=C[C@H]3[C@@H](C[C@@]2(C)CC[C@@H]1O)OC(=O)[C@@H]3C`, the concentration for half-maximal inhibition (IC50) in the experiment with MCF7 [1], in the experiment on MCF-10A and with MDA-MB-231 [2] was above 50 µM each time.

For `CC(=O)O[C@H]1C(=O)[C@@]2(C)[C@H]([C@H](OC(=O)c3ccccc3)[C@]3(O)C[C@H](OC(=O)[C@H](O)[C@@H](NC(=O)c4ccccc4)c4ccccc4)C(C)=C1C3(C)C)[C@]1(OC(C)=O)CO[C@@H]1C[C@@H]2O` [PACLITAXEL], the IC50 with MCF7 [1] was determined as 0.0752 µM; in the experiment with MCF-10A it was 0.427 µM; with MDA-MB-231 [2] it was 0.087 µM.

Regarding `C=C1C(=O)O[C@@H]2C[C@H](C)[C@@H]3[C@@H](OC(C)=O)C[C@H](O)[C@@]3(C)C[C@H]12`, the 50% inhibitory concentration (IC50) in the experiment with MCF7 [1] is 6.7 µM; with MCF-10A it was above 50 µM; in the experiment on MDA-MB-231 [2], 12.9 µM.

Turning to `CC(=O)O[C@H]1C=C(CCO)[C@@H](C)C[C@H]2OC(=O)[C@@H](C)[C@@H]12`, the IC50 with MCF7 [1], with MCF-10A and in the experiment with MDA-MB-231 [2] was above 50 µM throughout.
